Data on 14 compounds can be found in ChEMBL document CHEMBL4725329, “Anti-proliferative potential of triphenyl substituted pyrimidines against MDA-MB-231, HCT-116 and HT-29 cancer cell lines” (Bioorg Med Chem Lett, 2020).

The test system of one assay is MDA-MB-231. The experiment in a line: Antiproliferative activity against human MDA-MB-231 cells assessed as inhibition of cell proliferation measured after 48 hrs by MTT assay. The class given is functional, cell-based. The conditions noted are these: MDA-MB-231, 48 h. The method in brief: (§1)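 Cells were exposed to test compounds at 1, 5, 10 and 25 µM for 48 h, with each concentration run in triplicate. Untreated cells served as control. Cell viability was measured and IC₅₀ values were derived as mean ± SD of three independent experiments.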

The subject of assay [1] is HCT-116. The experiment in a line: Antiproliferative activity against human HCT-116 cells assessed as inhibition of cell proliferation measured after 48 hrs by MTT assay. The class given is functional, cell-based. The conditions noted are these: HCT-116, 48 h. The method in brief: as §1
The next assay concerns HT-29. Kind of assay: Antiproliferative activity against human HT-29 cells assessed as inhibition of cell proliferation measured after 48 hrs by MTT assay. The conditions noted are these: HT-29, 48 h. The class given is functional, cell-based. The procedure, abridged:
as §1

The test system of assay [2] is HCT-116. Kind of assay: Induction of apoptosis in human HCT-116 cells assessed as live cells at 5 uM measured after 24 hrs by annexin-V/FITC staining based flow cytometry analysis (reference value: 97.1 %). The class given is functional.
Assay [3] concerns HCT-116. The experiment in a line: Induction of apoptosis in human HCT-116 cells assessed as early apoptotic cells at 5 uM measured after 24 hrs by annexin-V/FITC staining based flow cytometry analysis (reference value: 0.3 %). Type of assay: functional.
Assay [4] deals with HCT-116. The experiment in a line: Induction of apoptosis in human HCT-116 cells assessed as late apoptotic cells at 5 uM measured after 24 hrs by annexin-V/FITC staining based flow cytometry analysis (reference value: 2.4 %). The class given is functional.
The subject of assay [5] is HCT-116. The experiment in a line: Induction of apoptosis in human HCT-116 cells assessed as necrotic cells at 5 uM measured after 24 hrs by annexin-V/FITC staining based flow cytometry analysis (reference value: 0.2 %). Type of assay: functional.
The target in assay [6] is T1, Tubulin (Homo sapiens) (UniProt P68371+Q9H4B7+P0DPH7+P68366+Q13509+Q71U36+P04350+Q3ZCM7+P07437+P68363+Q9BQE3+Q6PEY2+Q13885+Q9BVA1+Q9BUF5). The experiment in a line: Inhibition of tubulin polymerization in human HCT-116 cells assessed as cell cycle arrest at G1/G0 phase at 12.5 uM measured after 24 hrs by propidium iodide staining based analysis. More on the design: scale not given: the % may be the effect or the level left.

Assay [7] concerns the target T1, Tubulin (Homo sapiens). Kind of assay: Inhibition of tubulin polymerization in human HCT-116 cells assessed as cell cycle arrest at G2/M phase at 12.5 uM measured after 24 hrs by propidium iodide staining based analysis. Set-up: scale not given: the % may be the effect or the level left.

In the case of `COc1cc2c(c(OC)c1OC)-c1ccc(OC)c(=O)cc1[C@@H](NC(C)=O)CC2` [COLCHICINE], the IC50 in the assay on MDA-MB-231 was found to be 930 nM; with HCT-116 [1], 5.13 µM; with HT-29, 5.19 µM. The Activity turned out to be 38.8% in the assay on HCT-116 [2], 1.9% in the assay on HCT-116 [3], 56.4% in the assay on HCT-116 [4] and 2.9% in the assay with HCT-116 [5].

With `COc1cc(-c2cc(-c3cccc(O)c3)nc(-c3ccccc3)n2)cc(OC)c1OC`, the IC50 in the assay with MDA-MB-231 was 1990 nM; in the assay on HCT-116 [1], 20.4 µM; in the assay with HT-29, more than 25 µM.

For the compound `COc1cc(-c2cc(-c3ccc(C)cc3)nc(-c3ccccc3)n2)cc(OC)c1OC`, the IC50 was 5110 nM in the assay with MDA-MB-231, 15.7 µM in the assay on HCT-116 [1] and more than 25 µM in the assay with HT-29.

Turning to `COc1cc(-c2cc(-c3ccc(O)cc3)nc(-c3ccccc3)n2)cc(OC)c1OC`, the IC50 with MDA-MB-231 was found to be 1600 nM; in the assay on HCT-116 [1], 11.8 µM; in the assay on HT-29, 11.3 µM.

For `COc1cc(-c2cc(-c3ccc(O)cc3O)nc(-c3ccccc3)n2)cc(OC)c1OC`, the IC50 worked out at 810 nM in the assay on MDA-MB-231, 5.89 µM in the assay with HCT-116 [1] and 4.96 µM with HT-29. Moreover, the Activity on Tubulin (Homo sapiens) [6] turned out to be 11.3%; on Tubulin (Homo sapiens) [7] it was 79.5%; with HCT-116 [2], 28.7%; in the assay with HCT-116 [3], 35.4%; in the assay on HCT-116 [4] it was 35.2%; in the assay with HCT-116 [5], 0.6%.

Regarding `COc1cc(-c2cc(-c3ccc(N)cc3)nc(-c3ccccc3)n2)cc(OC)c1OC`, the concentration for half-maximal inhibition (IC50) in the assay with MDA-MB-231 was 1010 nM; in the assay on HCT-116 [1], 12.3 µM; with HT-29 it was more than 25 µM.

For the compound `COc1cc(-c2cc(-c3cccs3)nc(-c3ccccc3)n2)cc(OC)c1OC`, the IC50 is 5110 nM in the assay with MDA-MB-231, 17 µM with HCT-116 [1] and more than 25 µM in the assay on HT-29.

For `COc1cc(-c2cc(-c3ccc(Cl)cc3)nc(-c3ccccc3)n2)cc(OC)c1OC`, the results for the IC50 in the assay with MDA-MB-231, with HCT-116 [1] and in the assay on HT-29 were more than 25000 nM, 7.98 µM and 6.23 µM, respectively.

On to `COc1ccc(-c2cc(-c3cc(OC)c(OC)c(OC)c3)nc(-c3ccccc3)n2)c(OC)c1`, for which the values for the concentration for half-maximal inhibition (IC50) with MDA-MB-231, in the assay on HCT-116 [1] and in the assay on HT-29 were 1440 nM, more than 25 µM and more than 25 µM, respectively.

On to `COc1cc(-c2cc(-c3cccc4ccccc34)nc(-c3ccccc3)n2)cc(OC)c1OC`, for which the IC50 was 3240 nM with MDA-MB-231, 4.93 µM in the assay on HCT-116 [1] and 4.73 µM in the assay on HT-29. Further, the Activity at Tubulin (Homo sapiens) [6] stood at 78.5%; on Tubulin (Homo sapiens) [7] it was 8.1%; with HCT-116 [2] it was 23.7%; in the assay with HCT-116 [3], 26.4%; in the assay with HCT-116 [4] it was 49.6%; in the assay with HCT-116 [5] it was 0.3%.

With `COc1ccc(-c2cc(-c3cc(OC)c(OC)c(OC)c3)nc(-c3ccccc3)n2)cc1`, the IC50 with MDA-MB-231 was found to be 3390 nM; in the assay with HCT-116 [1] it was 4.78 µM; with HT-29, 4.23 µM. In addition, the Activity was determined as 5.6% on Tubulin (Homo sapiens) [6]; 88.8% on Tubulin (Homo sapiens) [7]; 28.3% in the assay with HCT-116 [2]; 22.5% in the assay on HCT-116 [3]; 48.3% in the assay with HCT-116 [4]; 0.9% in the assay with HCT-116 [5].

As to `COc1cc(-c2cc(-c3ccc(Br)cc3)nc(-c3ccccc3)n2)cc(OC)c1OC`, the values for the IC50 in the assay on MDA-MB-231, in the assay on HCT-116 [1] and in the assay on HT-29 were more than 25000 nM, 4.32 µM and 3.17 µM, respectively.

On to `COc1cc(-c2cc(-c3cccc([N+](=O)[O-])c3)nc(-c3ccccc3)n2)cc(OC)c1OC`, for which the IC50 with MDA-MB-231 is 2440 nM; in the assay on HCT-116 [1] it was more than 25 µM; in the assay on HT-29, more than 25 µM.

Take `COc1cc(-c2cc(-c3ccccc3)nc(-c3ccccc3)n2)cc(OC)c1OC`: the IC50 in the assay on MDA-MB-231 stood at 5870 nM; with HCT-116 [1], 9.95 µM; in the assay on HT-29, 7.93 µM.
